D1 mod – D1 CRE-luciferase signal change, two-sided – cell-based, HEK293 D1, dopamine EC30, D1 allosteric modulator project, primary screen; D(1A) dopamine receptor (Homo sapiens), P21728; dopamine EC30 potentiation; actives deviate in either direction; B-score at 10 µM; hit rate 5.9% among 58,000; AID 641, 2007;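 active = luminescence count or its row- and column-corrected plate score outside the 99.7% band of the plate's sample wells, on either side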
AP complement – alternative complement pathway inhibitors, primary screen, biochemical, ELISA, human serum, orthogonally pooled compounds | LPS-coated ELISA, C3 deposition; tested in compound mixtures | inhibition, % at 5 µM | hit rate 0.08% among 62,000 | AID 1235, 2008;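 active = inhibition above 30% in each of the two pooled mixtures holding the compound, so the lower value exceeds 30%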
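Test system: human serum complement alternative pathway, C3 deposition onto LPS / Medium: Mg2+-EGTA GVB++ buffer containing human serum at 1:15 dilution / Probe or stimulus: Plate-bound LPS / Times: 1 h at 37 °C / Signal: ELISA with HRP anti-human C3 antibody, TMB substrate, absorbance 450 nm / Measure: percent inhibition / Repeats: two pool placements per compound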
HEK293 NFkB inh – inhibitors of PMA/ionomycin-induced NF-kB reporter, primary screen, antigen receptor NF-kB inhibitor project, cell-based, HEK-293 luciferase reporter, luminescence; HEK-293 NF-kB luciferase reporter; inhibition, % at 3 µM; hit rate 0.21% among 62,000; AID 465, 2006;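 active = inhibition above the mean of all tested compounds plus 3 SD, cut at about 40% in these data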
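Reagent: PMA plus ionomycin mix as NF-kB-activating stimulus. Assay system: NF-kB luciferase reporter HEK-293 cells. Technique: luminescence from luciferase substrate reagent. Incubation: 1 h compound pre-incubation, 16 h PMA/ionomycin at 37 °C. Benchmarks: DMSO only as uninhibited control, 10 µM reference inhibitor as full inhibition. Repeats: tested once.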
hDAT+cocaine – changed hDAT dopamine uptake under cocaine IC80, either direction, primary screen, cocaine antagonist project, cell-based, LLC-PK1 hDAT, [14C]-dopamine uptake, MLSMR | AID 449768, 2010 | hit rate 1.3% among 110,000 | LLC-PK1 hDAT cells, [14C]-dopamine uptake with cocaine IC80; actives deviate in either direction | Sodium-dependent dopamine transporter (Homo sapiens), Q01959 | B-score at 10 µM;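 active = Z score or B-score, a plate-position-corrected score, falls beyond the plate's 99.7% confidence bounds, in either direction; inactive = both scores lie inside the 99.7% bounds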
Target sequence (Q01959 whole entry, looked up): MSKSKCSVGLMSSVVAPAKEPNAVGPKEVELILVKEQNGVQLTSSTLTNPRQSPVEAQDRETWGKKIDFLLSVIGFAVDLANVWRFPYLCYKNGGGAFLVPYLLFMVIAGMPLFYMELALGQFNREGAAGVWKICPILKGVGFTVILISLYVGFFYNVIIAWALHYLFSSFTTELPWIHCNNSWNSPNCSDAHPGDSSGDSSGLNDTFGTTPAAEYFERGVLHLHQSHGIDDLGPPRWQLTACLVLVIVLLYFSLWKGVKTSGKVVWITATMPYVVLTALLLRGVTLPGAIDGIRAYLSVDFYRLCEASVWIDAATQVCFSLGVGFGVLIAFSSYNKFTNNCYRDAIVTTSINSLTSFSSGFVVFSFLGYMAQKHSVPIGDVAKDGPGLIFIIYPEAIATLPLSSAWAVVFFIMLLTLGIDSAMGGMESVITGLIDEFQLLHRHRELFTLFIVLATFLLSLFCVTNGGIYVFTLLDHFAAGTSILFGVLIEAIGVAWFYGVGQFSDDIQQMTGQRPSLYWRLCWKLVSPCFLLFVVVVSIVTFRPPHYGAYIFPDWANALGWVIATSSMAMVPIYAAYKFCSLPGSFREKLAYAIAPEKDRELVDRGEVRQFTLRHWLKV
Ec RNAP inh – E. coli RNAP inhibitors, biochemical; inhibition, %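 (tested at 10 µM)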; hit rate 0.2% among 62,000; E. coli RNA polymerase, fluorescence transcription assay; AID 559, 2006; in the data active = inhibition above about 20%
D1 PAM confirm – D1 receptor positive allosteric modulators, retest, confirmation, cell-based, HEK293 D1, CRE-luciferase, duplicate. hit rate 88% among 2,200. shares compounds with D1 mod. dopamine EC30 potentiation; hits give high values. luminescence at 10 µM. AID 642, 2007;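 active = luminescence in either of two replicates above the same-plate mean plus 3 SD of the low-dose dopamine control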
D1 ag no DA – D1 receptor agonism without dopamine, confirmation, mechanism study for D1 allosteric modulator project, cell-based, HEK293 D1, CRE-luciferase, secondary assay 1 | luminescence, no dopamine; hits give high values | hit rate 0.8% among 1,900 | shares compounds with D1 mod | AID 646, 2007 | luminescence at 10 µM; in the data active = luminescence above about 3900
Isoprot counter – counter-screen for D1 modulators: isoproterenol response in HEK293 cells; shares compounds with D1 mod; HEK293 D1 CRE-luciferase, isoproterenol EC30 counter-screen; calls only at 10 µM; hit rate 63% among 2,200; AID 647;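 active = luminescence in either replicate above plate mean of wells with a partly effective reference agonist dose plus 3 SD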;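 also: isoproterenol raises cAMP through native beta-adrenoceptor Gs so signal bypasses D1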
Numbers stand for hits; . = inactive; / = not tested or not shown; + = active, no number. This excerpt belongs to a sample that is enriched for hits.

SMILES	D1 mod	AP complement	HEK293 NFkB inh	hDAT+cocaine	Ec RNAP inh	D1 PAM confirm	D1 ag no DA	Isoprot counter
Cc1[nH]nc2c1C(c1ccc(F)cc1)C1=C(CC(C)(C)CC1=O)N2 (stereo unspecified)	6.3	.	.	.	.	12860	.	.
CCc1c(C)c2c(C)nn(-c3ccccc3)c2[nH]c1=O	3.2	.	.	.	.	7084	.	+
Cc1cc(C)c(-c2noc(C(=O)OC(C)(C)C)c2C(=O)OC(C)(C)C)c(C)c1	/	/	/	.	/	/	/	/
CCCCn1nnnc1SCC(=O)Nc1ccc(N(C)C)cc1	/	/	/	.	/	/	/	/
O=C(NCc1cccnc1)c1cccc2c1C(=O)N(C1CCCCC1)C2	21	.	.	/	.	25588	.	+
CC1(c2nnc(-c3cccc(Cl)c3)o2)CC(c2ccc(Br)cc2)=NO1 (stereo unspecified)	/	/	/	.	/	/	/	/
CCOC(=O)CSc1nnc(Cc2ccccc2)n1-c1ccc(C)cc1	/	/	/	.	/	/	/	/
CCOc1ccc(-c2n[nH]c(C)c2Oc2ccc(OC)cc2)c(O)c1	.	.	.	.	.	/	/	/
COC(=O)c1cc(=O)n(Cc2ccco2)c(=Nc2ccc(F)c(Cl)c2)s1	7.38	.	.	.	.	8744	.	.
Cc1cc(C)c(S(=O)(=O)N2CCCCC2)c(C)c1-n1ncnn1	.	.	.	/	.	/	/	/
CCc1nc(NCC2CCCO2)c2oc3ccccc3c2n1 (stereo unspecified)	6	.	.	.	.	12724	/	+
Cc1ccccc1Cn1c(=O)n(CCCC(=O)NCc2ccco2)c(=O)c2ccccc21	5.5	.	.	.	.	11052	.	+
CCc1nc(NCc2ccco2)c2oc3ccccc3c2n1	13	.	.	.	.	.	/	.
COc1ccc(Nc2nc(N)nc(SCc3nnc(C)s3)n2)cc1	5.7	.	.	.	.	8828	.	+
CSc1c(C#N)c(N)c(C#N)c2c1COC(C)(C)C2	25	.	.	.	.	28108	.	+
Cc1ccc(C(=O)N2CCC3(CC2)Oc2ccc(F)cc2C(=O)C32CC(c3ccc(Cl)cc3)=NO2)s1 (stereo unspecified)	/	/	/	.	/	/	/	/
O=C1CC2(CCCCC2)Oc2ccc(Cl)cc21	/	/	/	.	/	/	/	/
CC(C)(C)NC(=O)CN(C(=O)CNC(=O)c1cccs1)c1ccc2c(c1)OCCO2	/	/	/	.	/	/	/	/
CCOC(=O)C1(S(=O)(=O)c2ccc(Cl)cc2)CCN(Cc2ccc(C)cc2)CC1	/	/	/	.	/	/	/	/
COc1ccc(C2C(C(=O)O)CCC(=O)N2c2ccc(OC)cc2)cc1 (stereo unspecified)	/	/	/	.	/	/	/	/
COCCn1c(-c2ccco2)nc2nc3ccccc3nc21	9.2	.	.	/	.	16228	.	+
Cc1nc(-c2ccc(S(=O)(=O)N3CCCCCC3)cc2)cs1	2.7	.	.	.	.	8332	.	.
CC(C)Cc1cc(-c2ccco2)c(C#N)c(N)n1	28	.	.	/	.	29116	.	+
O=C(C1=C[C@H](c2csc3ccccc23)C[C@H](OCc2ccc(CO)cc2)O1)N1CCCCCCC1	/	/	/	.	/	/	/	/
CCCc1nc2scc(-c3ccccc3)c2c(=O)n1N	6	.	.	.	.	8892	.	.
Cc1cc(C)n(-c2nnc3n2N=C(c2c[nH]c4ccccc24)CS3)n1	9.8	.	.	.	.	10564	.	+
NCCCC[C@H]1CN=C(N)N1CCCCC1CCCCC1	/	/	/	.	/	/	/	/
CCCCc1cc2c(c(NC(=O)CC)n1)c(=O)oc1ccccc12	6.6	.	.	.	.	23508	.	+

Source: PubChem BioAssay (several laboratories)
